Data: ChEMBL document CHEMBL2040734, “Benzothiazoles: search for anticancer agents” (2012)

Legend:
Type in all cases: functional
SN12C [1] = assay: Cytotoxicity against human SN12C cells assessed as cell growth at 0.1 uM after 48 hrs by sulforhodamine B assay; conditions: read-out: Activity
M14 = assay: Cytotoxicity against human M14 cells assessed as cell growth at 1 uM after 48 hrs by sulforhodamine B assay; conditions: M14, 48 h, read-out: Activity
SF-539 = assay: Cytotoxicity against human SF539 cells assessed as cell growth at 0.1 uM after 48 hrs by sulforhodamine B assay; conditions: SF-539, 48 h, read-out: Activity
HCT-116 = assay: Growth inhibition of human HCT116 cells after 48 hrs by sulforhodamine B assay; conditions: HCT-116, 48 h; for CC50: read-out: LC50 (the source's name)
In short: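 Adherent NCI-60 lines were grown in RPMI 1640 with 5% FBS and 2 mM L-glutamine, plated at 5000–40,000 cells/well and preincubated 24 h. They were then exposed to five concentrations (0.01–100 µM, from a DMSO stock) for 48 h at 37 °C, 5% CO2. Cells were fixed with cold TCA (10% final, 60 min, 4 °C) and stained with 0.4% SRB. Dye was solubilized in 10 mM Tris base and A515 read. GI50 was derived from time-zero, control and treated absorbances.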

CAKI-1 = assay: Cytotoxicity against human Caki1 cells assessed as cell growth at 0.01 uM after 48 hrs by sulforhodamine B assay; conditions: CAKI-1, 48 h, read-out: Activity
In short: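 NCI-60 five-dose screen. Cells were grown in RPMI 1640 with 5% FBS and 2 mM L-glutamine and preincubated 24 h. Compound (DMSO stock) was tested at 0.01, 0.1, 1, 10 and 100 µM for 48 h at 37 °C. Cells were fixed in situ with cold TCA (final 10%) and stained with 0.4% SRB. A515 was read, and percent growth was calculated against time-zero and control plates.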

ACHN = assay: Growth inhibition of human ACHN cells after 48 hrs by sulforhodamine B assay; conditions: for CC50: read-out: LC50 (the source's name)
In short: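 Cells were in RPMI 1640 with 5% FBS and pre-incubated 24 h. Read-out was TCA fixation, SRB staining and absorbance at 515 nm. GI50 was the concentration where [(Ti−Tz)/(C−Tz)]×100 = 50, taken from log concentration vs % growth curves. It is given as ">" the top concentration when not reached.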

HCT-15 = assay: Cytotoxicity against human HCT15 cells assessed as cell growth at 10 '-5 M after 48 hrs by sulforhodamine B assay; conditions: HCT-15, 48 h, read-out: Activity
In short: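 Primary one-dose screen across the NCI 60-line panel at 10 µM. Cells were grown in RPMI 1640 with 5% FBS and 2 mM L-glutamine and held 24 h before drug. Drug was diluted from a DMSO concentrate. Exposure was 48 h at 37 °C, 5% CO2. Cells were fixed with TCA and stained with SRB, with absorbance read at 515 nm. Percent growth was calculated against time-zero and untreated control.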

HT-29 = assay: Cytotoxicity against human HT-29 cells assessed as cell growth at 1 uM after 48 hrs by sulforhodamine B assay; conditions: HT-29, 48 h, read-out: Activity
In short: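 Five-dose NCI panel run at 0.01, 0.1, 1, 10 and 100 µM. Cells were in RPMI 1640 with 5% FBS and 2 mM L-glutamine, seeded at 5000–40,000 cells/well and pre-incubated 24 h. Drug was diluted from a DMSO stock into medium with 50 µg/ml gentamicin. Exposure was 48 h at 37 °C, 5% CO2. Cells were fixed with cold TCA and stained with 0.4% SRB, read at 515 nm. Percent growth came from time-zero, control and test absorbances.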

MDA-MB-468 = assay: Cytotoxicity against human MDA-MB-468 cells assessed as cell growth at 10 uM after 48 hrs by sulforhodamine B assay; conditions: MDA-MB-468, 48 h, read-out: Activity
SNB-75 = assay: Cytotoxicity against human SNB75 cells assessed as cell growth at 0.01 uM after 48 hrs by sulforhodamine B assay; conditions: SNB-75, 48 h, read-out: Activity
TK-10 = assay: Cytotoxicity against human TK10 cells assessed as cell growth at 10 '-5 M after 48 hrs by sulforhodamine B assay; conditions: TK-10, 48 h, read-out: Activity
A549 = assay: Cytotoxicity against human A549 cells assessed as cell growth at 10 '-5 M after 48 hrs by sulforhodamine B assay; conditions: A549, 48 h, read-out: Activity
In short: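 Primary NCI-60 single-dose screen at 10 µM. Cells were grown in RPMI 1640 with 5% FBS and 2 mM L-glutamine and plated 24 h before drug addition. Compound was solubilized in DMSO, then exposed for 48 h at 37 °C under 5% CO2. Cells were TCA-fixed and stained with SRB, and absorbance was read at 515 nm. Growth was expressed relative to time-zero and untreated controls.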

NCI/ADR-RES [2] = assay: Cytotoxicity against human NCI/ADR-RES cells assessed as cell growth at 0.1 uM after 48 hrs by sulforhodamine B assay; conditions: read-out: Activity
OVCAR-3 = assay: Cytotoxicity against human OVCAR3 cells assessed as cell growth at 0.01 uM after 48 hrs by sulforhodamine B assay; conditions: OVCAR-3, 48 h, read-out: Activity
SK-MEL-2 = assay: Cytotoxicity against human SK-MEL-2 cells assessed as cell growth at 0.1 uM after 48 hrs by sulforhodamine B assay; conditions: SK-MEL-2, 48 h, read-out: Activity
NCI/ADR-RES [3] = assay: Cytotoxicity against human NCI/ADR-RES cells assessed as cell growth at 10 '-5 M after 48 hrs by sulforhodamine B assay; conditions: read-out: Activity
NCI-H226 = assay: Cytotoxicity against human NCI-H226 cells assessed as cell growth at 10 '-5 M after 48 hrs by sulforhodamine B assay; conditions: NCI-H226, 48 h, read-out: Activity
OVCAR-5 = assay: Cytotoxicity against human OVCAR5 cells assessed as cell growth at 0.01 uM after 48 hrs by sulforhodamine B assay; conditions: OVCAR-5, 48 h, read-out: Activity
NCI/ADR-RES [4] = assay: Cytotoxicity against human NCI/ADR-RES cells assessed as cell growth at 100 uM after 48 hrs by sulforhodamine B assay; conditions: read-out: Activity
SN12C [5] = assay: Cytotoxicity against human SN12C cells assessed as cell growth at 1 uM after 48 hrs by sulforhodamine B assay; conditions: read-out: Activity
SW-620 = assay: Cytotoxicity against human SW620 cells assessed as cell growth at 1 uM after 48 hrs by sulforhodamine B assay; conditions: SW-620, 48 h, read-out: Activity
OVCAR-8 = assay: Cytotoxicity against human OVCAR8 cells assessed as cell growth at 100 uM after 48 hrs by sulforhodamine B assay; conditions: OVCAR-8, 48 h, read-out: Activity
RXF 393 = assay: Cytotoxicity against human RXF393 cells assessed as cell growth at 0.01 uM after 48 hrs by sulforhodamine B assay; conditions: RXF 393, 48 h, read-out: Activity
MDA-MB-435 = assay: Cytotoxicity against human MDA-MB-435 cells assessed as cell growth at 0.01 uM after 48 hrs by sulforhodamine B assay; conditions: MDA-MB-435, 48 h, read-out: Activity

SMILES	growth at 0.1 µM (SN12C [1]) [%]	growth at 1 µM (M14) [%]	growth at 0.1 µM (SF-539) [%]	GI50 (HCT-116) [µM]	TGI (HCT-116) [µM]	CC50 (HCT-116) [µM]	growth at 0.01 µM (CAKI-1) [%]	GI50 (ACHN) [µM]	TGI (ACHN) [µM]	CC50 (ACHN) [µM]	growth at 10 µM (HCT-15) [%]	growth at 1 µM (HT-29) [%]	growth at 10 µM (MDA-MB-468) [%]	growth at 0.01 µM (SNB-75) [%]	growth at 10 µM (TK-10) [%]	growth at 10 µM (A549) [%]	growth at 0.1 µM (NCI/ADR-RES [2]) [%]	growth at 0.01 µM (OVCAR-3) [%]	growth at 0.1 µM (SK-MEL-2) [%]	growth at 10 µM (NCI/ADR-RES [3]) [%]	further results
Cc1ccc2nc(Nc3c(C)cccc3C)sc2c1	86	58	97	2.3	> 100	> 100	93	76.6	> 100	> 100	19.9	39	9	80	61.3	32.6	93	101	99	4.04	growth at 10 µM (NCI-H226): 69.7%; growth at 0.01 µM (OVCAR-5): 93%; growth at 100 µM (NCI/ADR-RES [4]): 46%; growth at 1 µM (SN12C [5]): 65%; growth at 1 µM (SW-620): 49%; growth at 100 µM (OVCAR-8): 45%; growth at 0.01 µM (RXF 393): 94%; growth at 0.01 µM (MDA-MB-435): 95%
Clc1cccc(Cl)c1Nc1nc2cccc(Cl)c2s1	85	73	100	1.01	2.19	4.75	92	1.15	2.38	4.92	-42.5	65	-73	82	-35.7	0.55	87	98	88	-37.3	growth at 10 µM (NCI-H226): -40.8%; growth at 0.01 µM (OVCAR-5): 102%; growth at 100 µM (NCI/ADR-RES [4]): -55%; growth at 1 µM (SN12C [5]): 46%; growth at 1 µM (SW-620): 69%; growth at 100 µM (OVCAR-8): -35%; growth at 0.01 µM (RXF 393): 94%; growth at 0.01 µM (MDA-MB-435): 96%
